{"source": "paper PMC6988732", "about": "(The Biochemical journal, 2013)", "key": {"[1]": {"target": "T1, PKCθC1B L255G (Mus musculus, UniProt Q02111, L255G)", "T1 sequence (Q02111 232-281 L255G)": "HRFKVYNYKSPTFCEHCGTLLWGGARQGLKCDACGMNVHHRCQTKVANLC", "test": "[3H]PDBu binding assay", "how_it_was_run": "(§1)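 GST-cleaved mouse PKCθ C1B (residues 232–281), E. coli-expressed, affinity/gel-filtration purified. PEG-precipitation [3H]PDBu binding; Kd from saturable plus linear non-specific fit. Ki: [3H]PDBu at 2–5-fold each construct's Kd, DOG or SAG 1–100000 nM, dried from chloroform with phospholipid, sonicated. PS dependence: total phospholipid 100 μg/ml, PS 0–100%, remainder PC, relative to 100% PS. Means ± S.E.M., three independent experiments.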"}, "[2]": {"target": "full-length PKCθ W253G (Mus musculus, UniProt Q02111, W253G)", "sequence (Q02111 whole entry W253G)": "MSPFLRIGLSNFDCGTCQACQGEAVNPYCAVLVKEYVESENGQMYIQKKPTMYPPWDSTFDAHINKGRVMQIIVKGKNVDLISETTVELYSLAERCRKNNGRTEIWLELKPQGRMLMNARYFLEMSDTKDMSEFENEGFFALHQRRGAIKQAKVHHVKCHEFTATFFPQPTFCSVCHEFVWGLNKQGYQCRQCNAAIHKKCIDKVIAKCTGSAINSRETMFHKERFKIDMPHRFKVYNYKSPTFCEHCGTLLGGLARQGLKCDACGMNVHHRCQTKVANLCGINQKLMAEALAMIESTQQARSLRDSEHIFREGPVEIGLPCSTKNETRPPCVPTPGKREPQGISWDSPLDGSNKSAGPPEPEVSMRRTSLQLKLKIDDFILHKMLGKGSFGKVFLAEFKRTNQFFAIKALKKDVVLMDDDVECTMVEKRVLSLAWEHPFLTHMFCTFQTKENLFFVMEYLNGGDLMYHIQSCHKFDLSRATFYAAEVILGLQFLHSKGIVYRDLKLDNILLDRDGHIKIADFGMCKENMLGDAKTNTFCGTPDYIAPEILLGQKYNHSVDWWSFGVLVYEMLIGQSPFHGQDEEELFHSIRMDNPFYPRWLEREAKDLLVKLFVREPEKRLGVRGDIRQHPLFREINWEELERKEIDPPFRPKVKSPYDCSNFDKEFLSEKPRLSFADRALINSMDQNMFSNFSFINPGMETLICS", "test": "Membrane translocation in HEK-293 cells", "assay_type": "cell-based", "details": "250 nM DOG, 2 h"}, "[3]": {"target": "T2, PKCθC1B T243A (Mus musculus, UniProt Q02111, T243A)", "T2 sequence (Q02111 232-281 T243A)": "T1 sequence (Q02111 232-281 L255G) with T12A, G24L", "test": "[3H]PDBu binding assay", "how_it_was_run": "as §1"}, "[4]": {"target": "full-length PKCθ Y239A (Mus musculus, UniProt Q02111, Y239A)", "sequence (Q02111 whole entry Y239A)": "as the sequence (Q02111 whole entry W253G) above, with Y239A, G253W counted along it", "test": "Membrane translocation in HEK-293 cells", "assay_type": "cell-based", "details": "250 nM DOG, 2 h"}, "[5]": {"target": "T3, PKCθC1B Y239A (Mus musculus, UniProt Q02111, Y239A)", "T3 sequence (Q02111 232-281 Y239A)": "T1 sequence (Q02111 232-281 L255G) with Y8A, G24L", "test": "[3H]PDBu binding assay", "how_it_was_run": "as §1"}, "[6]": {"target": "full-length PKCθ L255G (Mus musculus, UniProt Q02111, L255G)", "sequence (Q02111 whole entry L255G)": "as the sequence (Q02111 whole entry W253G) above, with G253W, L255G counted along it", "test": "Membrane translocation in HEK-293 cells", "assay_type": "cell-based", "details": "250 nM DOG, 2 h"}, "[7]": {"target": "T4, PKCθC1B W253G (Mus musculus, UniProt Q02111, W253G)", "T4 sequence (Q02111 232-281 W253G)": "T1 sequence (Q02111 232-281 L255G) with W22G, G24L", "test": "[3H]PDBu binding assay"}, "[8]": {"target": "T5, PKCθC1B Q258G (Mus musculus, UniProt Q02111, Q258G)", "T5 sequence (Q02111 232-281 Q258G)": "T1 sequence (Q02111 232-281 L255G) with G24L, Q27G", "test": "[3H]PDBu binding assay", "how_it_was_run": "as §1"}, "[9]": {"target": "T6, PKCθC1B wild-type (Mus musculus, UniProt Q02111)", "T6 sequence (Q02111 232-281)": "T1 sequence (Q02111 232-281 L255G) with G24L", "test": "[3H]PDBu binding assay", "details": "PKCθ C1B WT", "how_it_was_run": "as §1"}, "[10]": {"target": "full-length PKCθ Q258G (Mus musculus, UniProt Q02111, Q258G)", "sequence (Q02111 whole entry Q258G)": "as the sequence (Q02111 whole entry W253G) above, with G253W, Q258G counted along it", "test": "Membrane translocation in HEK-293 cells", "assay_type": "cell-based", "details": "250 nM DOG, 2 h"}, "[11]": {"target": "full-length PKCθ T243A (Mus musculus, UniProt Q02111, T243A)", "sequence (Q02111 whole entry T243A)": "as the sequence (Q02111 whole entry W253G) above, with T243A, G253W counted along it", "test": "Membrane translocation in HEK-293 cells", "assay_type": "cell-based", "details": "250 nM DOG, 2 h"}}, "note": "Where a chain is given by its changes, count along the chain named. Several values for one entry are separate records, joined by “and”; a condition that tells them apart may be missing. Identical values can stand only once.", "data": [{"smiles": "CCCCCCCC(=O)OC[C@H](CO)OC(=O)CCCCCCC", "note": "[DOG, sn-1,2-dioctanoylglycerol]", "values": [{"measurement": "reduction in binding affinity compared with the wild-type", "setting": "[1]; L255G vs wild-type PKCθC1B (Kd for PDBu, Ki for DOG/SAG)", "result": 4.72, "unit": "fold"}, {"measurement": "Ki/Kd", "setting": "[1]; PKCθ C1B L255G, Ki of the diacylglycerol over Kd of PDBu", "result": 17}, {"measurement": "Ki", "setting": "[1]; PKCθ C1B L255G, competition of [3H]PDBu binding, mean ± S.E.M.", "result": "76 ± 24", "unit": "nM"}, {"measurement": "reduction in membrane translocation compared with the wild-type", "setting": "[2]", "result": 5.9, "unit": "%"}, {"measurement": "Ki/Kd", "setting": "[3]; PKCθ C1B T243A, Ki of the diacylglycerol over Kd of PDBu", "result": 34}, {"measurement": "Ki", "setting": "[3]; PKCθ C1B T243A, competition of [3H]PDBu binding, mean ± S.E.M.", "result": "21.5 ± 1.8", "unit": "nM"}, {"measurement": "reduction in binding affinity compared with the wild-type", "setting": "[3]; T243A vs wild-type PKCθC1B (Kd for PDBu, Ki for DOG/SAG)", "result": 1.34, "unit": "fold"}, {"measurement": "reduction in membrane translocation compared with the wild-type", "setting": "[4]", "result": 12.0, "unit": "%"}, {"measurement": "Ki/Kd", "setting": "[5]; PKCθ C1B Y239A, Ki of the diacylglycerol over Kd of PDBu", "result": 26}, {"measurement": "Ki", "setting": "[5]; PKCθ C1B Y239A, competition of [3H]PDBu binding, mean ± S.E.M.", "result": "86 ± 15", "unit": "nM"}, {"measurement": "reduction in binding affinity compared with the wild-type", "setting": "[5]; Y239A vs wild-type PKCθC1B (Kd for PDBu, Ki for DOG/SAG)", "result": 5.34, "unit": "fold"}, {"measurement": "reduction in membrane translocation compared with the wild-type", "setting": "[6]", "result": 15.4, "unit": "%"}, {"measurement": "Ki/Kd", "setting": "[7]; PKCθ C1B W253G, Ki of the diacylglycerol over Kd of PDBu", "result": 159}, {"measurement": "Ki", "setting": "[7]; PKCθ C1B W253G, competition of [3H]PDBu binding, mean ± S.E.M.", "result": "470 ± 69", "unit": "nM"}, {"measurement": "greater loss of affinity for DOG than for PDBu caused by W253G", "setting": "[7]; W253G vs wild-type", "result": 4, "unit": "fold"}, {"measurement": "reduction in binding affinity compared with the wild-type", "setting": "[7]; W253G vs wild-type PKCθC1B (Kd for PDBu, Ki for DOG/SAG)", "result": "29.2 fold and 29 fold"}, {"measurement": "Ki/Kd", "setting": "[8]; PKCθ C1B Q258G, Ki of the diacylglycerol over Kd of PDBu", "result": 3}, {"measurement": "Ki", "setting": "[8]; PKCθ C1B Q258G, competition of [3H]PDBu binding, mean ± S.E.M.", "result": "1840 ± 320", "unit": "nM"}, {"measurement": "reduction in binding affinity compared with the wild-type", "setting": "[8]; Q258G vs wild-type PKCθC1B (Kd for PDBu, Ki for DOG/SAG)", "result": 114, "unit": "fold"}, {"measurement": "Ki/Kd", "setting": "[9]; Ki of the diacylglycerol over Kd of PDBu", "result": 41}, {"measurement": "Ki", "setting": "[9]; competition of [3H]PDBu binding, mean ± S.E.M.", "result": "16.1 ± 0.7", "unit": "nM"}, {"measurement": "reduction in membrane translocation compared with the wild-type", "setting": "[10]", "result": 15.9, "unit": "%"}, {"measurement": "reduction in membrane translocation compared with the wild-type", "setting": "[11]", "result": 8.98, "unit": "%"}]}]}
